The target of data set [1] is T1, CYP19 (a recombinant human aromatase) (Homo sapiens, UniProt P11511).
T1 sequence (P11511 1-503): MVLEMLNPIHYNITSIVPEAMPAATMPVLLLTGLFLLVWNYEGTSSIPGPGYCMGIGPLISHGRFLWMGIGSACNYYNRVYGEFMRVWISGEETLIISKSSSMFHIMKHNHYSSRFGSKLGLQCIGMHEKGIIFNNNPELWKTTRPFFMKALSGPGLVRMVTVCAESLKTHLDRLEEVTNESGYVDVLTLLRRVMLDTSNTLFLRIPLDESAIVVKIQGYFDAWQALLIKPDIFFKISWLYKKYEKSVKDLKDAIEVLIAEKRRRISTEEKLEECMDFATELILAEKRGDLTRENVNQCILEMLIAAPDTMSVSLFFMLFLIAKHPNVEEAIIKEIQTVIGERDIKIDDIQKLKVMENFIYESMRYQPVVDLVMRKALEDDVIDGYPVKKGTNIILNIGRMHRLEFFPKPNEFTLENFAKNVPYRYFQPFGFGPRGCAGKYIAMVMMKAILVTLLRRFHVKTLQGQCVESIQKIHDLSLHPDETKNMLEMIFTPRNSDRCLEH
Description: Aromatase inhibition assay. Format: biochemical. Particulars: screened at 12.5 μM.

Data set [2] can be described thus: Cytotoxicity, MTT assay on normal embryonic lung cells. Format: cell-based. Particulars: human, MRC-5 normal embryonic lung cells. Summed up:
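MRC-5 cells grown in DMEM with 10% fetal bovine serum and 100 U/mL penicillin–streptomycin, seeded at 5×10³–2×10⁴ cells/well, then held 24 h at 37°C in 5% CO2. Serial dilutions of test compound added in an equal volume of medium, with doxorubicin (positive) and DMSO (negative) controls, for 48 h. MTT applied for 2–4 h; formazan dissolved in DMSO with sonication; read at 550 nm against a 650 nm reference. IC50 is the concentration giving 50% growth inhibition versus the DMSO control.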
For orientation: Tetrazolium dyes change colour on reduction, which living cells bring about.

The test system of data set [3] is human breast cancer MCF-7 cell line. Particulars: cited from earlier work.

One may read the IC50 as the point on the concentration scale where inhibition reaches its midpoint. Low readings indicate inhibition by little substance, high ones a need for much substance.

In the case of `Oc1cccc2cccnc12` [Compound 1, 8-hydroxyquinoline], the “Aromatase inhibitory activity (IC50 column, activity class)” value (“Aromatase inhibitory activity” below) in data set [1] is listed as “Inactive ^b”. Further, inhibition in data set [2] was half-maximal at 6.27 ± 0.58 µM (IC50 at 48 h). In addition, in data set [3], the “Cytotoxic activity against MCF-7” value is “substantial cytotoxic activity”.

As to `O=c1[nH]cc([N+](=O)[O-])c(=O)[nH]1` [Compound 2, 5-nitrouracil], the “Aromatase inhibitory activity” value in data set [1] is “Inactive ^b”. This compound also showed an IC50 at 48 h in data set [2] above 50 µg/mL.

With `O=c1[nH]cc(I)c(=O)[nH]1` [Compound 3, 5-iodouracil], in data set [1], the “Aromatase inhibitory activity” value was “Inactive ^b”. In addition, in data set [2], the half-maximal inhibitory concentration (IC50) at 48 h was above 50 µg/mL.

Consider `COc1cccc2c1C(=O)c1c(O)c3c(c(O)c1C2=O)C[C@@](O)(C(=O)CO)C[C@@H]3O[C@H]1C[C@H](N)[C@H](O)[C@H](C)O1` [Doxorubicin], for which, in data set [2], the concentration for half-maximal inhibition (IC50) at 48 h was above 50 µg/mL.

Values taken from paper PMC4140444 (Drug Design, Development and Therapy, 2014).
